According to paper PMC4976638 (Biochemistry, 2016):

What was measured:
apoE4 [1] = molecular target: T1, apoE4 (Homo sapiens, UniProt P02649, C130R); assay: Analytical ultracentrifugation sedimentation velocity; settings: 10 μM apoE4, 10 or 20 μM EZ-482, PBS
How it was run: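 Recombinant apoE4 was expressed in E. coli BL21(DE3) as a His-tagged thioredoxin fusion, cleaved with PreScission protease (leaving N-terminal Gly-Pro), and dialysed into PBS. For sedimentation velocity, 10 μM apoE4 was run with 0, 10 or 20 μM test compound in PBS in a double-sector centerpiece (1.2 cm path), with absorbance at 290 nm recorded in continuous mode.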

apoE3 [2] = molecular target: T2, apoE3 (Homo sapiens, UniProt P02649); assay: SYPRO Orange displacement titration, apoE3; type: binding; settings: Apparent dissociation constant Kd, Using SYPRO Orange, PBS pH 7.4, 25 °C
T2 sequence (P02649 19-317): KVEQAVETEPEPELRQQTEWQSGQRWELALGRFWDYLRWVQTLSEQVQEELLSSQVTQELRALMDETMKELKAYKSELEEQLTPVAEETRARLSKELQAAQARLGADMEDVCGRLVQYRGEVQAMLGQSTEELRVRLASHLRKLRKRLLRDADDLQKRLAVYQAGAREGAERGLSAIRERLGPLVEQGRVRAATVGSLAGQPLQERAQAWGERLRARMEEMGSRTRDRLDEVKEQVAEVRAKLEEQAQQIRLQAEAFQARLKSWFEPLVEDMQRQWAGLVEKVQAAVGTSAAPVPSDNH
How it was run: (§1)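 Adding apoE to SYPRO Orange increases its fluorescence and shifts the emission maximum to 575 nm. After a 1 h room-temperature protein preincubation, test compound was titrated stepwise and the decrease in SYPRO Orange fluorescence was fitted for an apparent Kd. Buffer: 10 mM phosphate pH 7.4, 150 mM NaCl, 1 mM DTT, 1 mM EDTA, 25 °C.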

apoE3 [3] = molecular target: T2, apoE3; assay: Quenching of ANS fluorescence, apoE3; type: binding; settings: Apparent dissociation constant Kd, Using ANS, PBS pH 7.4, 25 °C
How it was run: (§2)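 Unlabelled apoE raises ANS fluorescence. Test compound was titrated stepwise into the apoE–ANS mixture after a 1 h room-temperature protein preincubation, and quenching of ANS fluorescence gave an apparent Kd. Buffer: 10 mM phosphate pH 7.4, 150 mM NaCl, 1 mM DTT, 1 mM EDTA, 25 °C.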

apoE4 [4] = molecular target: T1, apoE4; assay: SYPRO Orange displacement titration, apoE4; type: binding; settings: Apparent dissociation constant Kd, Using SYPRO Orange, PBS pH 7.4, 25 °C
How it was run: as §1

apoE3 [5] = molecular target: T2, apoE3; assay: Differential hydrogen-deuterium exchange MS, apoE3; type: binding
How it was run: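 ApoE3 stock (10 μM in PBS, 2 mM DTT) was incubated 2 h at 25 °C with test compound […]; controls had 2% DMSO. Exchange ran in D₂O PBS (pD 7.4, 25 °C, 30 s–30 min), with 1 μM apoE and 25 μM compound. Quench used fungal XIII/urea/formic acid on ice, then pepsin digestion, C18 LC and ESI-QTOF MS. Duplicates; 48 h back-exchange correction.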

apoE4 [6] = molecular target: T1, apoE4; assay: Differential hydrogen-deuterium exchange MS, apoE4; type: binding; settings: 1 μM WT apoE4, 25 μM EZ-482, 25 °C
Solubility in DMSO = type: physicochemical
apoE4 [7] = molecular target: T1, apoE4; assay: Quenching of ANS fluorescence, apoE4; type: binding
How it was run: as §2

apoE4 [8] = molecular target: apoE4 (Homo sapiens, UniProt P02649, C130R/S157C); type: binding
Sequence of apoE4 (Homo sapiens, UniProt P02649, C130R/S157C) (P02649 19-317 C130R/S157C): as the sequence (P02649 19-317) above, with C112R, S139C counted along it
How it was run: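 Alexa488-maleimide labelled the apoE4 S139C mutant after 20 mM DTT reduction (1–2 h, 37 °C), with a 10-fold molar dye excess overnight at 4 °C (>90% labelling). Labelled protein was preincubated 1 h at room temperature, then titrated stepwise with test compound to follow fluorescence decrease. Unlabelled apoE3 was then added. Buffer: 10 mM phosphate pH 7.4, 150 mM NaCl, 1 mM DTT, 1 mM EDTA, 25 °C.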

apoE3 [9] = molecular target: apoE3 (Homo sapiens, UniProt P02649, A303C); assay: Fluorescence of TMR-labeled apoE3; type: binding
Sequence of apoE3 (Homo sapiens, UniProt P02649, A303C) (P02649 19-317 A303C): as the sequence (P02649 19-317) above, with A285C counted along it
How it was run: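 ApoE3 A285C was labelled with TMR maleimide (dye:protein 1:1; native Cys112 possibly also labelled). It was preincubated 1 h at room temperature, then titrated stepwise with test compound while fluorescence was monitored to derive an apparent Kd. Buffer: 20 mM HEPES pH 7.4, 150 mM NaCl, 1 mM DTT, 1 mM EDTA, 25 °C.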

T1 sequence (P02649 19-317 C130R): as the sequence (P02649 19-317) above, with C112R counted along it

Effect on distribution of apoE oligomers (apoE4 [1]): essentially unaffected
Kd (apoE3 [2]): 7.3 ± 0.53 µM
Kd (apoE3 [3]): 5.6 ± 0.7 µM
Kd (apoE4 [4]): 7.6 ± 0.4 µM
N-terminal allosteric effect by HDX, apoE3 (apoE3 [5]; 1 μM WT apoE3, 25 μM EZ-482, 25 °C): apoE3 N-terminal remained unaffected
Solubility in DMSO (Solubility in DMSO): reasonably soluble in DMSO
Kd (apoE4 [7]): 7.5 ± 1 µM
Kd (apoE4 [8]): 7.5 µM
Kd (apoE3 [9]): 7 ± 0.35 µM
SMILES: Cn1nc(CC(=O)Nc2cc(S(=O)(=O)Nc3cccc(Cl)c3)ccc2O)c2ccccc2c1=O [EZ-482, N-{5-[(3-chlorophenyl)sulfamoyl]-2-hydroxyphenyl}-2-(3-methyl-4-oxo-3,4-dihydrophthalazin-1-yl)acetamide]
Binding site by HDX protection, apoE3 (apoE3 [5]; 1 μM WT apoE3, 25 μM EZ-482 or 1X SYPRO Orange, 25 °C): Large protection was observed only in the C-terminal domain (229–235/234–243 and 258–265)
Binding site by HDX protection, apoE4 (apoE4 [6]): Large protection was observed only in the C-terminal domain (229–235/234–243 and 258–265)
